Legend:
MT4 [1] = assay: (§1) Anti-HIV activity was determined as dose required to protect 50% of the HIV-infected MT-4 cells against destruction; format: functional, Homo sapiens; settings: read-out: ED50 (the source's name)
Summary of the method: (§2)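 MT-4 cells infected with HIV at 10 CCID50 per well, incubated 5 days with a range of compound concentrations. Viable cells counted in a blood cell counting chamber after trypan blue staining.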

[2] = Selectivity ratio CD50 to ED50; format: functional
Summary of the method: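 Ratio of CD50 to ED50. CD50 is from uninfected MT-4 cells and ED50 from MT-4 cells infected with HIV at 10 CCID50 per well. Both are read after 5 days with compound by trypan blue viable cell counting in a blood cell counting chamber.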

MT4 [3] = assay: Cytotoxicity was determined as the dose required to reduce the viability of uninfected MT-4 cells by 50%; format: functional; settings: Homo sapiens, read-out: CD50 (the source's name)
Summary of the method: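 Mock-infected MT-4 cells incubated 5 days with a range of compound concentrations. Viable cells counted in a blood cell counting chamber after trypan blue staining.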

MT4 [4] = assay: as §1; format: functional; settings: Homo sapiens, read-out: ED50 (the source's name); summary of the method: as §2

Compound	EC50 (MT4 [1]; Homo sapiens, MT4) [µM]	Ratio [2]	CC50 (MT4 [3]) [µM]	EC50 (MT4 [4]) [µM]	EC50 (MT4 [1]) [µM]
Nc1ncnc2c1ncn2[C@H]1CC[C@@H](CO)O1	6.2	148	889	–	–
[N-]=[N+]=N[C@H]1C[C@@H](CO)O[C@H]1n1cnc2c(N)ncnc21	55	11.4	625	–	–
Nc1ncnc2c1ncn2[C@@H]1O[C@H](CO)C[C@H]1F	–	–	> 625	> 625	–
Nc1ncnc2c1ncn2[C@H]1C[C@H](F)[C@@H](CO)O1 (stereo in doubt; 12) [listing 1 of 2 here]	–	–	–	–	50
Nc1ncnc2c1ncn2[C@H]1C=C[C@@H](CO)O1	> 25	< 1.2	34	–	–
Cc1cn([C@H]2C[C@H](N=[N+]=[N-])[C@@H](CO)O2)c(=O)[nH]c1=O [ZIDOVUDINE]	0.006	666	4	–	–
[N-]=[N+]=N[C@@H]1C[C@@H](CO)O[C@H]1n1cnc2c(N)ncnc21	–	> 2.9	> 625	215	–
Nc1ncnc2c1ncn2[C@H]1C[C@H](F)[C@@H](CO)O1 (stereo in doubt; 13) [listing 1 of 2 here]	–	> 2.8	–	–	–
Nc1ncnc2c1ncn2[C@H]1C[C@H](F)[C@@H](CO)O1 (stereo in doubt; 12) [listing 2 of 2 here]	–	11.1	–	–	–
Nc1ncnc2c1ncn2[C@H]1C[C@H](F)[C@@H](CO)O1 (stereo in doubt; 13) [listing 2 of 2 here]	–	–	> 625	–	221
Nc1ncnc2c1ncn2[C@@H]1O[C@H](CO)C[C@@H]1F [LODENOSINE]	35	> 18	> 625	–	–

Source: ChEMBL document CHEMBL1123895, “Synthesis and anti-HIV activity of various 2'- and 3'-substituted 2',3'-dideoxyadenosines: a structure-activity analysis” (1987)
